Active and inactive are the calls of the source. The calls are words filed in the database; no cut-off is given here.
How the values were obtained:
Cholinesterase [1] = target: T1, Cholinesterase (Equus caballus, UniProt P81908); assay: Inhibition of equine serum butyrylcholinesterase using […] as substrate preincubated for 30 mins followed by substrate addition measured after 2.5 mins by Ellman's spectrophotometric method
Summary of the method: (§1)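 Ellman assay at 25 °C in phosphate buffer pH 8.0. Enzyme (AChE from human erythrocytes, BChE from equine or human serum; 2.5 units/mL stock with 2 mg/mL BSA) and DTNB (0.3 mM in assay) preincubated with compound from ethanol stocks (1 nM−1 mM in assay). Ethanol control, triplicates, IC50 from activity vs log concentration.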

Acetylcholinesterase [2] = target: T2, Acetylcholinesterase (Homo sapiens, UniProt P22303); assay: Inhibition of human acetylcholinesterase using […] as substrate at 100 uM preincubated for 4.5 mins followed by substrate addition measured after 2.5 mins by Ellman's spectrophotometric method
Acetylcholinesterase [3] = target: T2, Acetylcholinesterase; assay: Inhibition of human acetylcholinesterase using […] as substrate at 50 uM preincubated for 4.5 mins followed by substrate addition measured after 2.5 mins by Ellman's spectrophotometric method
Cholinesterase [4] = target: T1, Cholinesterase; assay: Inhibition of equine serum butyrylcholinesterase using […] as substrate preincubated for 4.5 mins followed by substrate addition measured after 2.5 mins by Ellman's spectrophotometric method
Summary of the method: as §1, with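 “assay). Acetyl- or butyrylthiocholine added (452 μM in assay), absorbance at 412 nm after 2.5 min.” for “assay).”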

Acetylcholinesterase [5] = target: T2, Acetylcholinesterase; assay: Inhibition of human acetylcholinesterase using […] as substrate preincubated for 30 mins followed by substrate addition measured after 2.5 mins by Ellman's spectrophotometric method; summary of the method: as §1
Acetylcholinesterase [6] = target: T2, Acetylcholinesterase; assay: Inhibition of human acetylcholinesterase using […] as substrate preincubated for 4.5 mins followed by substrate addition measured after 2.5 mins by Ellman's spectrophotometric method
Summary of the method: as §1, with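 “assay). Acetyl- or butyrylthiocholine added (452 μM in assay), absorbance at 412 nm after 2.5 min.” for “assay).”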

Acetylcholinesterase [7] = target: T2, Acetylcholinesterase; assay: Inhibition of human acetylcholinesterase using […] as substrate at 500 uM preincubated for 4.5 mins followed by substrate addition measured after 2.5 mins by Ellman's spectrophotometric method
[8] = Neurotoxicity against mouse HT22 cells assessed as cell viability at 1 and 5 uM after 24 hrs by MTT assay; type: toxicity, cell-based; settings: ht-22, 24 h
Summary of the method: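 HT-22 murine hippocampal cells grown in high-glucose DMEM plus 10% heat-inactivated FCS at 37 °C, 5% CO2. After 24 h culture in plates, treated 24 h with compound (DMSO ≤0.1% final) without glutamate. Viability read by MTT (3 h), SDS lysis buffer pH 4.1, absorbance at 560 nm, given as percent of untreated control.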

HT-22 [9] = assay: Neuroprotective activity against glutamate-induced oxycytotic cell death in mouse HT22 cells assessed as cell viability at 5 uM after 24 hrs by MTT assay; type: functional, cell-based
Summary of the method: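 Murine hippocampal HT-22 cells in high-glucose DMEM with 10% heat-inactivated FCS, 37 °C, 5% CO2. […] MTT (4 mg/mL in PBS, diluted 1:10 in medium) for 3 h, lysis in 10% SDS pH 4.1, absorbance 560 nm; viability as % of untreated cells.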

[10] = Antioxidant activity assessed as trolox equivalents of AAPH radical scavenging activity preincubated for 15 mins followed by AAPH addition measured every 60 secs for 90 mins by ORAC assay; type: physicochemical; settings: 1.5 h
Summary of the method: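 ORAC-FL: compound (1−5 μM) with fluorescein (300 nM final) in 75 mM phosphate buffer pH 7.4, 15 min at 37 °C, then AAPH (12 mM final). Fluorescence read every 60 s for 90 min (ex 485/em 535 nm). […] Samples in quadruplicate, ≥4 independent runs.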

HT-22 [11] = assay: Neuroprotective activity against glutamate-induced oxycytotic cell death in mouse HT22 cells assessed as cell viability at 25 uM after 24 hrs by MTT assay; type: functional, cell-based
Summary of the method: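 Murine hippocampal HT-22 cells in high-glucose DMEM with 10% heat-inactivated FCS, 37 °C, 5% CO2. MTT (4 mg/mL in PBS, diluted 1:10 in medium) for 3 h, lysis in 10% SDS pH 4.1, absorbance 560 nm; viability as % of untreated cells.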

[12] = target: Cholinesterase (Equus caballus) (UniProt P81908); assay: Pseudo-irreversible inhibition of equine serum butyrylcholinesterase assessed as carbamoylation rate of inhibitor from reversible enzyme inhibitor complex to carbamoylated enzyme using p-nitrophenyl butyrate as substrate preincubated for 5 to 40 mins followed by substrate addition by double reciprocal plot analysis
[13] = target: Cholinesterase (Equus caballus) (UniProt P81908); assay: (§2) Pseudo-irreversible inhibition of equine serum butyrylcholinesterase assessed as apparent affinity between enzyme and inhibitor at equilibrium state using p-nitrophenyl butyrate as substrate preincubated for 5 to 40 mins followed by substrate addition by double reciprocal plot analysis
[14] = target: Cholinesterase (Equus caballus) (UniProt P81908); assay: as §2, with “assessed as ratio of carbamoylation rate of inhibitor to apparent affinity” for “assessed as apparent affinity”
[15] = target: Cholinesterase (Equus caballus) (UniProt P81908); assay: Pseudo-irreversible inhibition of equine serum butyrylcholinesterase assessed as decarbamoylation rate using […] as substrate preincubated for 1 hr followed by 1000 fold dilution
Summary of the method: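 Enzyme incubated 1 h with inhibitor at a fully inhibiting concentration, then diluted 1:1000 in assay buffer. Activity measured by Ellman assay at various times after dilution, with uninhibited enzyme treated the same way as control. First-order fit of activity recovery gives k4.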

T1 sequence (P81908 whole entry): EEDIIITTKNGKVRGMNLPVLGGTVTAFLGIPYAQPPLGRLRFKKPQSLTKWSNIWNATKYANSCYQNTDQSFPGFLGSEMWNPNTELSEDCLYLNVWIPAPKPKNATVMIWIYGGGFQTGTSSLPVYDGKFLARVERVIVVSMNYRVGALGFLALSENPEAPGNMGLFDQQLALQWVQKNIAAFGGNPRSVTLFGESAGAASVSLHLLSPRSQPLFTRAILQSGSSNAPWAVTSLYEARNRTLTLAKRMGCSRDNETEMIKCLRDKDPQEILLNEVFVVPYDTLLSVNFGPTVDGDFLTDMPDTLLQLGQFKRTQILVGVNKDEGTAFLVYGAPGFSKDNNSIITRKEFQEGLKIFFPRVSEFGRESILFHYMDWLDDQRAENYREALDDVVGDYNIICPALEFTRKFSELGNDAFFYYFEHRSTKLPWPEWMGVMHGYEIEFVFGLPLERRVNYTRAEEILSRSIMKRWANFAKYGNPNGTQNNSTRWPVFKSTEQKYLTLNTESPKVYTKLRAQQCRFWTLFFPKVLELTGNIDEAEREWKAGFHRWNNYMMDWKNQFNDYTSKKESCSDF
Chain of Cholinesterase (Equus caballus) (P81908 whole entry): as above
T2 sequence (P22303 whole entry): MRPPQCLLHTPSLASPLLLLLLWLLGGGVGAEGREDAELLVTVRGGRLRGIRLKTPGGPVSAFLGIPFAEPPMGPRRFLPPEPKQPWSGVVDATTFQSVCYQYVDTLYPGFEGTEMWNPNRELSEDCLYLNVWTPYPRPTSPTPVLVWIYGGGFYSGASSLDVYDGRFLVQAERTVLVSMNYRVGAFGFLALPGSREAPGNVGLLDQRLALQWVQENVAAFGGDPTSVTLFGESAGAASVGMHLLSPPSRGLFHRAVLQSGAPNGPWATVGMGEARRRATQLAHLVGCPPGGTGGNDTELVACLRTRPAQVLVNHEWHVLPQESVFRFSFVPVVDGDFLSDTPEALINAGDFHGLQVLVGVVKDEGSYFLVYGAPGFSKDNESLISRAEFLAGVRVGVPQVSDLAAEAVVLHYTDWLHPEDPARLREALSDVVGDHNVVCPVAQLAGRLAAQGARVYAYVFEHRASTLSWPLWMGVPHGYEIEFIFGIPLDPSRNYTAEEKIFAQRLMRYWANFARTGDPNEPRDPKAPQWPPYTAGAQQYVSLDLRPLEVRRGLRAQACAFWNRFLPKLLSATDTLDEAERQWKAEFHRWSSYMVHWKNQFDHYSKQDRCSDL

Row | SMILES | IC50 (Cholinesterase [1]) | inhibition (Acetylcholinesterase [2]) | IC50 (Cholinesterase [4]) | IC50 (Acetylcholinesterase [6]) | further results
1 | CCCCCCCNC(=O)Oc1ccc2c(c1)CN(C)C(c1cccc(C)c1)N2C (stereo not drawn) | 0.199 µM | 27% | – | – | –
2 | CN1Cc2cc(O)ccc2N(C)C1c1ccc2ccccc2c1 (stereo not drawn) | – | – | 16.5 µM | – | inhibition (Acetylcholinesterase [3]): 9%
3 | CCCCCCCNC(=O)Oc1ccc2c(c1)CN(C)C(c1cc[nH]c1)N2C (stereo not drawn) | 0.023 µM | – | – | – | IC50 (Acetylcholinesterase [5]): 0.852 µM
4 | CN1Cc2cc(O)ccc2N(C)C1c1c(Cl)cccc1Cl (stereo not drawn) | – | – | 7.1 µM | 13.5 µM | –
5 | Oc1ccc2nc(-c3ccccc3)ncc2c1 | – | – | 98.1 µM | – | inhibition (Acetylcholinesterase [7]): 20%
6 | CCCCCCCNC(=O)Oc1ccc2c(c1)CN(C)C(c1ccncc1)N2C (stereo not drawn) | 0.723 µM | 16% | – | – | –
7 | CN1Cc2cc(O)ccc2N(C)C1c1ccccc1 (stereo not drawn) | – | – | 39.9 µM | 327 µM | Activity [8]: Non-toxic; Activity (HT-22 [9]): Active; Activity [10]: 3 equiv
8 | COc1ccc(C2N(C)Cc3cc(O)ccc3N2C)cc1 (stereo not drawn) | – | – | 39.5 µM | 104 µM | Activity [8]: Non-toxic; Activity (HT-22 [9]): Active; Activity (HT-22 [11]): inactive; Activity [10]: 3.7 equiv
9 | CCCCCCCNC(=O)Oc1ccc2c(c1)CN(C)C(c1ccsc1)N2C (stereo not drawn) | 0.022 µM | 13% | – | – | –
10 | CCCCCCCNC(=O)Oc1ccc2c(c1)CN(C)C(c1cccc(Cl)c1)N2C (stereo not drawn) | 0.096 µM | 39% | – | – | K [12]: 0.16 min⁻¹; K [13]: 227 nM; Ratio [14]: 0.7 µM⁻¹ min⁻¹
11 | CN1Cc2cc(O)ccc2N(C)C1c1cccs1 (stereo not drawn) | – | – | 63.2 µM | 226 µM | Activity [8]: Non-toxic; Activity (HT-22 [9]): Active; Activity [10]: 3.4 equiv
12 | CN1Cc2cc(O)ccc2N(C)C1c1ccncc1 (stereo not drawn) | – | – | 2.1 µM | 242 µM | –
13 | CC(C)N1Cc2cc(O)ccc2N(C)C1c1ccccc1 (stereo not drawn) | – | – | 55.8 µM | 253 µM | –
14 | CN1Cc2cc(O)ccc2N(C)C1c1ccc(F)cc1 (stereo not drawn) | – | – | 58.9 µM | 143 µM | –
15 | CCCN1Cc2cc(O)ccc2N(C)C1c1ccccc1 (stereo not drawn) | – | – | 22.8 µM | 279 µM | –
16 | CCCCCCCNC(=O)Oc1ccc2nc(-c3ccccc3)ncc2c1 | 1.8 µM | 22% | – | – | K [12]: 0.14 min⁻¹; K [13]: 1060 nM; Ratio [14]: 0.13 µM⁻¹ min⁻¹
17 | CCCCCCCNC(=O)Oc1ccc2c(c1)CN(C)C(c1cccnc1)N2C (stereo not drawn) | 0.565 µM | 18% | – | – | –
18 | CCCCCCCNC(=O)Oc1ccc2c(c1)CN(C(C)C)C(c1ccccc1)N2C (stereo not drawn) | 0.021 µM | 33% | – | – | K [12]: 0.16 min⁻¹; K [13]: 186 nM; Ratio [14]: 0.86 µM⁻¹ min⁻¹
19 | CNC(=O)Oc1ccc2c(c1)[C@]1(C)CCN(C)[C@@H]1N2C | – | – | – | – | K [12]: 0.3 min⁻¹; K [13]: 280 nM; K [15]: 0.25 h⁻¹
20 | Cc1ccccc1C1N(C)Cc2cc(O)ccc2N1C (stereo not drawn) | – | – | 92.4 µM | 143 µM | –
21 | Cc1cccc(C2N(C)Cc3cc(O)ccc3N2C)c1 (stereo not drawn) | – | – | 17.4 µM | 437 µM | –
22 | CCCCCCCNC(=O)Oc1ccc2c(c1)CN(C)C(c1ccc(Cl)cc1)N2C (stereo not drawn) | 0.115 µM | 24% | – | – | –
23 | COc1cccc(C2N(C)Cc3cc(O)ccc3N2C)c1 (stereo not drawn) | – | – | 7.8 µM | – | inhibition (Acetylcholinesterase [7]): 61%
24 | CCCCCCCNC(=O)Oc1ccc2c(c1)CN(CCC)C(c1ccccc1)N2C (stereo not drawn) | 0.04 µM | 46% | – | – | –

Reference: ChEMBL document CHEMBL3785077 (J Med Chem, 2016)
